Screening data: PubChem BioAssay, Broad Institute
The list is not random: actives were taken first. Their share in the collection is about 1.5%.
C-LANA FP: inhibitors of KSHV LANA C-terminal domain DNA binding; AID 504423; MBP-C-LANA/FAM-LBS DNA binding, fluorescence polarization; inhibition, % at 9 µM; actives 0.078% (n = 340,000);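 active = highest replicate inhibition at or above 60% at 9 µM, even if other replicates fall short; inactive = all replicates below 60% inhibition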;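 also: 0% = neutral control wells and 100% = 4 µM acridine orange control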
Keap1 Nrf2 FP: Keap1-Nrf2 (human) interaction inhibition. Q14145. Keap1 Kelch-Nrf2 peptide fluorescence polarization, 1536-well. inhibition, % at 9.4 µM. actives 0.15% (n = 340,000). AID 504523; in the data active = inhibition above about 12%;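 also: human Keap1 Kelch domain with fluorescein labeled Nrf2 9mer peptide probe; 0% = neutral control wells and 100% = peptide positive control; higher means more block of Keap1 binding to Nrf2 peptide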
Target sequence (Q14145 whole entry, looked up, the tested form may be a part): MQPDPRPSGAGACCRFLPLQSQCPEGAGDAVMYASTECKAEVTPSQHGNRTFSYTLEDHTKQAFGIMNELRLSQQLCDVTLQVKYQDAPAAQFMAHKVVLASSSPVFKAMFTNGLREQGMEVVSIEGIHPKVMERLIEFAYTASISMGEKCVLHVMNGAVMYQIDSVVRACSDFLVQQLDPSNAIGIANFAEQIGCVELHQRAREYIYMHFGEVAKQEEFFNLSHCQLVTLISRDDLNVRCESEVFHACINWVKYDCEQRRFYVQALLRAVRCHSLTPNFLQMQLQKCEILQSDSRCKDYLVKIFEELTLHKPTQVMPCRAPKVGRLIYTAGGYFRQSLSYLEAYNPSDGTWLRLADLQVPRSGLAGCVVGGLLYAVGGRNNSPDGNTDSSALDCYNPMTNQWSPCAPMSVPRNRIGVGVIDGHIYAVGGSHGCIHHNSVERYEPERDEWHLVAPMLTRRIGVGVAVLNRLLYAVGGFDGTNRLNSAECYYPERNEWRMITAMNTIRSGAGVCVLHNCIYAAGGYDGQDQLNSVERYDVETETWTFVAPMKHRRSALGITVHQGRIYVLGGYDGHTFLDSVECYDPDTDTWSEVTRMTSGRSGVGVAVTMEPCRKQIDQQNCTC
LANA-H2A inh: blocks KSHV LANA binding to histone H2A/H2B. actives 0.6% (n = 320,000). inhibition, % (concentration not given with the values). cell-free LANA-H2A/H2B peptide, fluorescence polarization; in the data active = inhibition mostly above about 10%, no sharp cut-off; inactive = mostly below about 6.7%
CAL PDZ FP-1: blocks peptide binding to human CAL PDZ domain; actives 0.02% (n = 330,000); purified CAL PDZ, TMR-peptide fluorescence polarization, 1 h; Q9HD26; inhibition, % at 20 µM; AID 504414;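 active = highest replicate inhibition of at least 40%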;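 also: plate controls were DMSO neutral control wells for no effect and unlabeled competitor peptide control wells for full effect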
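Control set: unlabelled peptide and DMSO controls / Material: purified CerCALP PDZ construct / Timing: 1 h incubation at room temperature before polarization reading / Doses: 20 µM, one dose / Detection: fluorescence polarization (mP)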
CaV13 FRET inh: Primary screen for inhibitors of IQ motif and Ca2+-dependent inactivation inhibitor domain binding in CACNA1D, Förster resonance energy transfer in living cells, …; inhibition, % at 12.3 µM; actives 0.098% (n = 340,000); HEK cells, CFP/YFP FRET ICDI-IQ, plate reader, 10 min; percent FRET-ratio fall versus neutral wells;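 active = mean replicate inhibition of at least 30% and at least 1% of replicates passing that level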;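 also: 0% = median of the neutral control wells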
CAL PDZ FP-2: inhibitors of human CAL PDZ peptide binding | Q9HD26 | purified CAL PDZ, TMR-peptide fluorescence polarization, 1 h | inhibition, % at 24.9 µM | actives 0.92% (n = 300,000);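 active = mean inhibition of at least 30% with at least half of replicates also reaching 30%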;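 also: 0% = DMSO neutral control and 100% = excess unlabeled competitor peptide PRC23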
* = called active by the depositor.

Screening CCn1ncc(Br)c1C(=O)Nc1cccc(F)c1 returned C-LANA FP 4, Keap1 Nrf2 FP -1, LANA-H2A inh 0, CAL PDZ FP-1 23, CaV13 FRET inh 10 and CAL PDZ FP-2 33*.
O=C(c1cccc(F)c1)N1CCN(S(=O)(=O)c2ccccc2)CC1 was read as C-LANA FP -1, Keap1 Nrf2 FP -3, LANA-H2A inh -3, CAL PDZ FP-1 -4, CaV13 FRET inh -5 and CAL PDZ FP-2 -36.
Cc1ccccc1NC(=O)COC(=O)C1CC2CCCC(C1)C2=O (centres undefined) was read as C-LANA FP 0, Keap1 Nrf2 FP 5, LANA-H2A inh 2, CAL PDZ FP-1 0, CaV13 FRET inh -2 and CAL PDZ FP-2 -6.
Screening Cc1ccc2c(Cl)c(C(=O)NCCc3ccccc3)sc2c1 returned C-LANA FP 1, Keap1 Nrf2 FP 0, LANA-H2A inh -6, CAL PDZ FP-1 -1, CaV13 FRET inh -4 and CAL PDZ FP-2 -4.
Screening CC1CCN(C(=O)CCNC(=O)c2ccccc2Cl)CC1 returned C-LANA FP 1, Keap1 Nrf2 FP -2, LANA-H2A inh -1, CAL PDZ FP-1 0, CaV13 FRET inh -7 and CAL PDZ FP-2 -2.
`CCOC(=O)CCn1c(=S)n(CCC(=O)OCC)c2ccccc21` gave C-LANA FP -1, Keap1 Nrf2 FP 0, LANA-H2A inh 3, CAL PDZ FP-1 1, CaV13 FRET inh -4 and CAL PDZ FP-2 55*.
Screening Cc1ccc(NC(=O)C(OC(=O)c2ccc(O)cc2)c2ccccc2)cc1Cl (centres undefined) returned C-LANA FP 0, Keap1 Nrf2 FP -7, LANA-H2A inh 1, CAL PDZ FP-1 -2, CaV13 FRET inh -3 and CAL PDZ FP-2 -3.
Screening CC(NC(=O)C(=O)NN=C1CCCCCCCCCCC1)c1ccccc1 (centres undefined) returned C-LANA FP 1, Keap1 Nrf2 FP 0, LANA-H2A inh 12*, CAL PDZ FP-1 -1, CaV13 FRET inh -5 and CAL PDZ FP-2 -1.
COc1cccc(CNC(=O)c2cccc(S(=O)(=O)N3CCN(c4ccc(F)cc4)CC3)c2)c1 was read as C-LANA FP -1, Keap1 Nrf2 FP 2, LANA-H2A inh 22*, CAL PDZ FP-1 -1, CaV13 FRET inh -6 and CAL PDZ FP-2 0.
COc1cc(S(=O)(=O)Nc2cccc3cn[nH]c23)c(OC)cc1Cl was read as C-LANA FP 0, Keap1 Nrf2 FP 0, CAL PDZ FP-1 -1, CaV13 FRET inh -2 and CAL PDZ FP-2 95*.
Screening Cc1cc(O)c(C=O)c2c1C(=O)Oc1c(CO)c(O)c3c(c1O2)C(O)OC3=O (centres undefined) returned C-LANA FP 118*, Keap1 Nrf2 FP 47*, LANA-H2A inh -2, CAL PDZ FP-1 2 and CAL PDZ FP-2 -3.
Screening CC(C)(C)C(=O)Nc1ccc(F)cc1[N+](=O)[O-] returned C-LANA FP 1, Keap1 Nrf2 FP 6, LANA-H2A inh 12*, CAL PDZ FP-1 0, CaV13 FRET inh -2 and CAL PDZ FP-2 -8.
COc1ccccc1NC(=S)N(Cc1ccc(C(=O)O)cc1)Cc1ccc(OC)c(OC)c1 was read as C-LANA FP -1, Keap1 Nrf2 FP 2, LANA-H2A inh 1, CAL PDZ FP-1 0, CaV13 FRET inh -20 and CAL PDZ FP-2 50*.
Screening CCOC(=O)[C@]12CCCC=C1N(CCc1ccc(OC)c(OC)c1)C(=O)[C@H](CC(=O)NCc1ccc(C)o1)C2 returned CaV13 FRET inh -4.
CC(C)C[C@H]1COc2cc(NCCO)ccc2S(=O)(=O)N1 was read as CaV13 FRET inh -3.
For O=C(NC1CCCC1)C(C1CC1)n1c(-c2cc3ccccc3[nH]2)nc2ccccc21 (centres undefined) the results were CaV13 FRET inh -6.
`N#Cc1c(N)c(C#N)c(-c2ccc(O)cc2)c2c1CCCC2` gave C-LANA FP -3, Keap1 Nrf2 FP 0, LANA-H2A inh -3, CAL PDZ FP-1 -2, CaV13 FRET inh -5 and CAL PDZ FP-2 75*.
`CCC(=O)c1ccc(N2CCCCC2)c(F)c1` gave C-LANA FP 0, Keap1 Nrf2 FP 6, LANA-H2A inh -8, CAL PDZ FP-1 -2, CaV13 FRET inh -5 and CAL PDZ FP-2 161*.
`CN(C)c1ccc(N(C)C)c(C(O)(c2ccccc2)c2ccccc2)c1` gave CaV13 FRET inh -14.
`CCCCNc1nccnc1-c1cccc(C=O)c1` gave CaV13 FRET inh -4.
`Nc1ccc(F)c(CN2CCN(c3ncc(Cc4ccccc4)cn3)CC2)c1` gave CaV13 FRET inh -9.
COc1ccc(NC(=O)c2ccccc2OCc2ccc(F)cc2)c(OC)c1 was read as C-LANA FP 0, Keap1 Nrf2 FP -4, LANA-H2A inh -4, CAL PDZ FP-1 -2, CaV13 FRET inh -2 and CAL PDZ FP-2 -2.
For COc1ccc(C)cc1NC(=O)C1CC(=O)N(Cc2ccco2)C1 (centres undefined) the results were C-LANA FP 0, Keap1 Nrf2 FP 1, LANA-H2A inh 13*, CAL PDZ FP-1 -2, CaV13 FRET inh -5 and CAL PDZ FP-2 0.
Screening COc1ccc(-c2cn(CC[C@@H]3CC[C@H](NC(=O)Cc4ccccn4)[C@@H](CO)O3)nn2)cc1 returned CaV13 FRET inh -6.
`COc1ccc2[nH]cc(CCNC(=O)Cc3ccc(F)cc3)c2c1` gave C-LANA FP -1, Keap1 Nrf2 FP -2, LANA-H2A inh -6, CAL PDZ FP-1 -4, CaV13 FRET inh 0 and CAL PDZ FP-2 79*.
Screening CN(C)CCC(C(=O)c1ccccc1)c1ccccn1 (centres undefined) returned C-LANA FP 1, Keap1 Nrf2 FP -3, CAL PDZ FP-1 0 and CAL PDZ FP-2 85*.
For COc1cccc(CNC(=O)[C@H]2CCCN2C(=O)[C@H]2CCCN2C(=O)c2ccccc2)c1 the results were CaV13 FRET inh -4.
For Cn1ccc(NC(=O)c2ccc(Cl)cc2)n1 the results were C-LANA FP 0, Keap1 Nrf2 FP 5, LANA-H2A inh -2, CAL PDZ FP-1 0, CaV13 FRET inh -17 and CAL PDZ FP-2 -1.
Screening O=C1CC(c2ccco2)CC2=C1C=Nc1ccccc1N2 (centres undefined) returned C-LANA FP 1, Keap1 Nrf2 FP -1, LANA-H2A inh 9, CAL PDZ FP-1 0 and CAL PDZ FP-2 -5.
